From article PMC8247405 (British Journal of Clinical Pharmacology, 2020)

Assays:
[1] = cited from earlier work
[2] = test system: Zucker diabetic fatty (ZDF) rats; assay: Heart rate in ZDF rats; type: in vivo, rat; settings: low, intermediate and high dose, 5 weeks
[3] = test system: Zucker diabetic fatty (ZDF) rats; assay: Renal function; type: in vivo, rat; settings: 5 weeks
Summary of the method: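 ZDF rats on control or test-compound chow (0.002, 0.007, 0.0245% w/w) for 5 weeks, with lean controls. Creatinine clearance = urinary creatinine × urine volume / plasma creatinine, in µL/min. Kruskal–Wallis with Wilcoxon post hoc tests versus ZDF control.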

[4] = test system: Zucker diabetic fatty (ZDF) rats; assay: Peripheral blood lymphocyte count in ZDF rats; type: in vivo, rat; settings: 5 weeks
Summary of the method: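 Male ZDF Fa/Fa rats, randomised by body weight at 9 weeks to control chow or chow with test compound at 0.002, 0.007 or 0.0245% w/w for 5 weeks; lean Fa/+ rats on control chow served as reference. Caudal-vein K₂-EDTA blood was taken under 1.5–2% isoflurane at baseline and 5 weeks. Lymphocytes were counted in fresh blood. Analysis was blinded, with 1-way ANOVA and Dunnett's test versus ZDF control.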

[5] = test system: Zucker diabetic fatty (ZDF) rats; assay: Plasma fructosamine in ZDF rats; type: in vivo, rat; settings: any dose, 5‐week treatment
Summary of the method: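 ZDF rats were fed control chow or test-compound chow (0.002–0.0245% w/w) from 9 weeks of age; lean rats served as reference. K₂-EDTA blood was drawn from the caudal vein under isoflurane at baseline and after 5 weeks. It was centrifuged at 4°C, 10 min, 10 000 g, and plasma was stored at −80°C. Fructosamine was measured on a clinical chemistry analyser by a blinded experimenter.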

[6] = Plasma pharmacokinetics of SAR247799 in diabetic rats, 5-week chow dosing; type: in vivo, Zucker diabetic fatty (ZDF) rats; settings: ZDF rats; for C (plasma concentration), mean / C (plasma concentration), median: 5 weeks postdosing; for AUC 0–24, mean / AUC 0–24, median: AUC0–24 = C × 24
Summary of the method: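 ZDF rats received test compound in chow at 0.002, 0.007 or 0.0245% w/w for 5 weeks. Plasma taken at 5 weeks was assayed by LC-MS/MS. AUC0–24 was computed as C × 24, taking the 5-week concentration as the average over the dosing interval.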

type‐2 diabetes patients [7] = settings: human, in vivo
type‐2 diabetes patients [8] = settings: human, in vivo; remark: listed apart in the source
type‐2 diabetes patients [9] = test system: type‐2 diabetes patients; set-up: species or system human; settings: in vivo
type‐2 diabetes patients [10] = settings: human, in vivo; remark: listed apart in the source
[11] = Plasma pharmacokinetics in type-2 diabetes patients; type: in vivo, human; settings: for AUC 0–24, mean / AUC 0–24, median / Cmax, mean / Cmax, median / Tmax, mean / Tmax, median / Rac_AUC 0–24 (accumulation ratio), mean / Rac_AUC 0–24 (accumulation ratio), median / Rac_C max (accumulation ratio), mean / Rac_C max (accumulation ratio), median: n 15
Summary of the method: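 Type-2 diabetes patients received 1 or 5 mg test compound orally once daily for 28 days (15 per dose cohort). Plasma was sampled at 4 and 12 h postdose on day 1, predose on days 2, 3 and 7, and 3 h postdose on days 14, 21 and 28. Samples were assayed by validated LC-MS/MS (LLOQ 5 ng/mL). Cmax, tmax, trapezoidal AUC0–24 and accumulation ratio were derived by a Bayesian population PK model built in healthy subjects.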

type‐2 diabetes patients [12] = settings: human, in vivo; remark: listed apart in the source
patients = settings: in vivo; cited from earlier work
[13] = 0.007% (w/w) in chow (intermediate)

Cc1cc(-c2nc3cnc(Oc4cccc(Cl)c4)nc3o2)cc(C)c1OCC(=O)O [SAR247799]
elimination half‐life [1]: 32 h
effect on heart rate [2]: None of the doses of SAR247799 altered heart rate
change in creatinine clearance ([3]; high dose): lesser (nonsignificant) increase
reduction in urinary protein:creatinine ratio ([3]; high dose): statistically significant
effect on urinary output ([3]; intermediate dose): significantly blunted the increase in urinary output
fractional excretion of electrolytes (Na+ and Cl−) ([3]; intermediate dose): levels similar to lean control rats
increase in creatinine clearance compared to vehicle‐treated ZDF rats ([3]; intermediate dose): 2.5 fold
reduction in urinary protein:creatinine ratio ([3]; intermediate dose): statistically significant
change in creatinine clearance ([3]; low dose): no increase
effect on urinary protein:creatinine ratio ([3]; low to high dose): dose‐dependent reduction
effect on urinary protein:creatinine ratio ([3]; lowest dose): partial effect
decrease in peripheral blood lymphocytes ([4]; high dose 0.0245% (w/w) chow): 35%
effect on peripheral blood lymphocytes ([4]; intermediate dose 0.007% (w/w) chow): did not reduce lymphocytes
effect on peripheral blood lymphocytes ([4]; low dose 0.002% (w/w) chow): did not reduce lymphocytes
effect on plasma fructosamine [5]: did not alter fructosamine levels
C (plasma concentration), mean ([6]; 0.002% (w/w) in chow (low)): 0.0944 µg/mL
C (plasma concentration), median ([6]; 0.002% (w/w) in chow (low)): 0.0917 µg/mL
AUC 0–24, mean ([6]; 0.002% (w/w) in chow (low)): 2270 ng·h/mL
AUC 0–24, median ([6]; 0.002% (w/w) in chow (low)): 2200 ng·h/mL
C (plasma concentration), mean [6, 13]: 0.423 µg/mL
C (plasma concentration), median [6, 13]: 0.432 µg/mL
AUC 0–24, mean [6, 13]: 10200 ng·h/mL
AUC 0–24, median [6, 13]: 10400 ng·h/mL
C (plasma concentration), mean ([6]; 0.0245% (w/w) in chow (high)): 4.43 µg/mL
C (plasma concentration), median ([6]; 0.0245% (w/w) in chow (high)): 4.60 µg/mL
AUC 0–24, mean ([6]; 0.0245% (w/w) in chow (high)): 106000 ng·h/mL
AUC 0–24, median ([6]; 0.0245% (w/w) in chow (high)): 110000 ng·h/mL
increase in plasma concentration, high vs intermediate dose ([6]; for a 3.5‐fold increase in dose): 10.5 fold
steady state AUC0–24h ([6]; intermediate dose): 10.2 µg/mL
steady state AUC0–24h ([6]; low dose): 2.27 µg/mL
lymphocytes, mean reductions vs placebo (type‐2 diabetes patients [7]): < 8%
effect on blood pressure (type‐2 diabetes patients [8]): did not affect blood pressure
overall effect on FMD (type‐2 diabetes patients [9]): dose‐dependent improvement in FMD
Patients with TEAE: Arthropod sting (type‐2 diabetes patients [10]): 0 n (%)
Patients with TEAE: Contusion (type‐2 diabetes patients [10]): 0 n (%)
Patients with TEAE: Diarrhoea (type‐2 diabetes patients [10]): 0 n (%)
Patients with TEAE: Dyspepsia (type‐2 diabetes patients [10]): 0 n (%)
Patients with TEAE: Headache (type‐2 diabetes patients [10]): 1 (6.7%) n (%)
Patients with TEAE: Injury, poisoning and procedural complications (type‐2 diabetes patients [10]): 0 n (%)
Patients with TEAE: Leading to treatment discontinuation (type‐2 diabetes patients [10]): 0 n (%)
Patients with TEAE: Nausea (type‐2 diabetes patients [10]): 1 (6.7%) n (%)
Patients with TEAE: Oropharyngeal pain (type‐2 diabetes patients [10]): 0 n (%)
Patients with TEAE: Otitis externa (type‐2 diabetes patients [10]): 0 n (%)
Patients with TEAE: Severe AE (type‐2 diabetes patients [10]): 0 n (%)
Patients with TEAE: Skin abrasion (type‐2 diabetes patients [10]): 0 n (%)
Patients with TEAE: Traumatic haematoma (type‐2 diabetes patients [10]): 0 n (%)
Patients with TEAE: Ventricular extrasystoles (type‐2 diabetes patients [10]): 0 n (%)
tolerability (type‐2 diabetes patients [10]): well tolerated
steady state AUC0–24h ([11]; 1‐mg/d human dose): 2.97 µg/mL
steady state AUC0–24h ([11]; 5‐mg/d human dose): 14.9 µg/mL
AUC 0–24, mean ([11]; day 1, 1 mg oral once daily): 1030 ng·h/mL
AUC 0–24, median ([11]; day 1, 1 mg oral once daily): 983 ng·h/mL
Cmax, mean ([11]; day 1, 1 mg oral once daily): 57.4 ng/mL
Cmax, median ([11]; day 1, 1 mg oral once daily): 53.8 ng/mL
Tmax, mean ([11]; day 1, 1 mg oral once daily): 2.68 h
Tmax, median ([11]; day 1, 1 mg oral once daily): 2.50 h
AUC 0–24, mean ([11]; day 1, 5 mg oral once daily): 5310 ng·h/mL
AUC 0–24, median ([11]; day 1, 5 mg oral once daily): 5310 ng·h/mL
Cmax, mean ([11]; day 1, 5 mg oral once daily): 310 ng/mL
Cmax, median ([11]; day 1, 5 mg oral once daily): 315 ng/mL
Tmax, mean ([11]; day 1, 5 mg oral once daily): 2.42 h
Tmax, median ([11]; day 1, 5 mg oral once daily): 2.50 h
accumulation ratio ([11]; day 1 to day 14, 1 and 5 mg/d): 2.5–2.9
AUC 0–24, mean ([11]; day 14, 1 mg oral once daily): 2970 ng·h/mL
AUC 0–24, median ([11]; day 14, 1 mg oral once daily): 2780 ng·h/mL
Cmax, mean ([11]; day 14, 1 mg oral once daily): 152 ng/mL
Cmax, median ([11]; day 14, 1 mg oral once daily): 147 ng/mL
Rac_AUC 0–24 (accumulation ratio), mean ([11]; day 14, 1 mg oral once daily): 2.86
Rac_AUC 0–24 (accumulation ratio), median ([11]; day 14, 1 mg oral once daily): 2.70
Rac_C max (accumulation ratio), mean ([11]; day 14, 1 mg oral once daily): 2.66
Rac_C max (accumulation ratio), median ([11]; day 14, 1 mg oral once daily): 2.50
Tmax, mean ([11]; day 14, 1 mg oral once daily): 2.24 h
Tmax, median ([11]; day 14, 1 mg oral once daily): 2.25 h
AUC 0–24, mean ([11]; day 14, 5 mg oral once daily): 14900 ng·h/mL
AUC 0–24, median ([11]; day 14, 5 mg oral once daily): 14800 ng·h/mL
Cmax, mean ([11]; day 14, 5 mg oral once daily): 779 ng/mL
Cmax, median ([11]; day 14, 5 mg oral once daily): 760 ng/mL
Rac_AUC 0–24 (accumulation ratio), mean ([11]; day 14, 5 mg oral once daily): 2.79
Rac_AUC 0–24 (accumulation ratio), median ([11]; day 14, 5 mg oral once daily): 2.73
Rac_C max (accumulation ratio), mean ([11]; day 14, 5 mg oral once daily): 2.54
Rac_C max (accumulation ratio), median ([11]; day 14, 5 mg oral once daily): 2.46
Tmax, mean ([11]; day 14, 5 mg oral once daily): 2.15 h
Tmax, median ([11]; day 14, 5 mg oral once daily): 2.25 h
heart rate increase (type‐2 diabetes patients [12]): no increase
heart rate, mean difference vs placebo (maximum decrease) (type‐2 diabetes patients [12]): −6.4 beats/min
mean heart rate increase (type‐2 diabetes patients [12]): 0–4 beats/min

CCC(CC)CC1(C(=O)Nc2ccccc2SC(=O)C(C)C)CCCCC1 [dalcetrapib]
effect on FMD and CV events (patients): neutral on both FMD and CV events
